In paper PMC11476771 (BMC Nephrology, 2024):
Like-named read-outs stand apart in the source and are kept apart here.

Columns and labels:
[1] = assay type: in vivo, human
How it was run: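 Open-label, parallel-group, single 3.0 mcg/kg IV dose by check-in weight in NDD subjects stratified by MDRD eGFR, and in matched healthy controls. Plasma sampled predose to 72 h; urine collected in intervals to 72 h. LC-MS/MS (LLOQ 0.1 ng/mL plasma, 1.0 ng/mL urine); noncompartmental parameters. ANCOVA on ln Cmax/AUCinf (covariates age, weight, BMI, sex) gave geometric mean ratios with 90% CI. CL was regressed linearly on eGFR.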

[2] = Multiple-dose phase 2; assay type: in vivo, human; settings: for Dose proportionality of Cmax and AUC0 − 48 (power model): 0.5, 1.0, 2.5 mcg/kg, 95% CIs included 1
How it was run: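 Randomized, double-blind, placebo-controlled dose escalation in HD subjects. Sequential cohorts of 8 (6 active, 2 placebo), randomized 3:1 within strata of urine output. IV bolus given within 15 min after each of 3 HD sessions over 1 week. Serial plasma sampled days 1–8 by LC-MS/MS (LLOQ 0.1 ng/mL). Noncompartmental parameters; RAC from day 5:day 1 AUC0−48; power-model dose proportionality.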

[3] = Safety; assay type: in vivo, human; settings: single IV 3.0 mcg/kg
[4] = Safety; assay type: in vivo, human; settings: HD subjects; multiple-dose PK study
[5] = hemodialysis patients after treatment discontinued; cited from earlier work

Structure (SMILES): CC(C)C[C@@H](NC(=O)[C@@H](Cc1ccccc1)NC(=O)[C@H](N)Cc1ccccc1)C(=O)N[C@H](CCCCN)C(=O)N1CCC(N)(C(=O)O)CC1 [difelikefalin]
- Intercept of total CL versus eGFR ([1]; CL value = intercept + slope * eGFR, IV 3.0 mcg/kg, 95% CI 3.734794–20.470724): 12.1
- Slope of total CL versus eGFR ([1]; CL value = intercept + slope * eGFR, IV 3.0 mcg/kg, NDD subjects with impaired or normal renal function, 95% CI 0.482284–0.718031, P < 0.0001): 0.6002
- Exposure relative to healthy subjects ([1]; moderate renal impairment vs healthy subjects, single IV 3.0 mcg/kg): 1.7 fold
- Reduction of clearance compared with healthy subjects ([1]; moderate renal impairment, single IV 3.0 mcg/kg): 47.0%
- Exposure relative to healthy subjects ([1]; severe renal impairment vs healthy subjects, single IV 3.0 mcg/kg): 3.3 fold
- Reduction of clearance compared with healthy subjects ([1]; severe renal impairment, single IV 3.0 mcg/kg): 71.7%
- Time of peak plasma concentration ([1]; single IV 3.0 mcg/kg, first post-dose PK sample, across all treatment groups): 2 to 3 min
- Dose proportionality of Cmax and AUC0 − 48 (power model) ([2]; HD subjects): slope values were all close to unity
- Dose proportionality of Cmax and AUC0 − 48 (power model) ([2]; HD subjects, listed as IV difelikefalin): demonstrated dose proportionality
- Mean t1/2, range over dose groups ([2]; HD subjects, day 1, 0.5-2.5 mcg/kg): 1390 to 1870 min
- Mean accumulation ratio (RAC), range over dose groups ([2]; HD subjects, day 5, 3 dose groups): 1.0–1.2
- Increase of half-life in HD subjects compared with normal renal function ([2]; cross-study comparison): approximately 10 fold
- Clearance in HD subjects prior to dialysis as % of healthy subjects ([2]; cross-study comparison, reference is 2.5 mcg/kg HD group): 14%
- Tmax ([2]; human, in vivo, iv): 5 min
- Subjects with vomiting ([3]; 3/36 subjects): 8.3%
- Subjects with dizziness ([3]; 4/36 subjects): 11.1%
- Subjects with mild headache ([3]; 4/36 subjects): 11.1%
- Subjects with paresthesia (mild) ([3]; 5/36 subjects): 13.9%
- Subjects reporting TEAEs ([3]; 17/36 subjects): 47.2%
- Serious AEs ([3]; all 36 subjects): none were serious AEs
- Total number of TEAEs ([3]; all 36 subjects): 37
- TEAEs considered related to study drug ([3]; all 36 subjects, number of events): 17
- TEAEs of moderate severity ([3]; number of events, most TEAEs mild): 7
- SAEs, severe TEAEs, TEAEs leading to discontinuation, deaths [4]: no SAEs, severe TEAEs, TEAEs that led to drug discontinuations, or deaths
- Detectability in plasma after dialysis cycles [5]: no longer detectable in plasma after 2 dialysis cycles
- Reduction of plasma concentration by a single dialysis cycle [5]: approximately 83%
